From PMC10249106 (ACS Omega, 2023)

Legend:
[1] = tested on: PC3 cells; assay: MTT cytotoxicity assay, PC3; type: cell-based; conditions: Homo sapiens, PC-3, 24 h, read-out: IC50 PC3
Method in brief: (§1)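 Cells (ATCC via VACSERA) grown in RPMI-1640 with 10% FBS, penicillin 100 units/mL and streptomycin 100 μg/mL, 37 °C, 5% CO2. Seeded at 1.0 × 10^4 cells/well and held 48 h, then exposed to a range of test compound concentrations for 24 h. MTT (5 mg/mL solution) added for 4 h, formazan dissolved in DMSO, absorbance 570 nm. Run in triplicate; IC50 calculated. 5-FU reference.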

[2] = molecular target: Pim-1 kinase (Homo sapiens, UniProt P11309); assay: Pim-1 kinase inhibition, luminescent ADP-Glo kinase assay; type: biochemical
[3] = tested on: MCF-7 cells; assay: MTT cytotoxicity assay, MCF-7; type: cell-based; conditions: Homo sapiens, MCF7, 24 h, read-out: IC50 MCF-7
Method in brief: as §1

[4] = tested on: HCT-116 cells; assay: MTT cytotoxicity assay, HCT-116; type: cell-based; conditions: Homo sapiens, HCT-116, 24 h, read-out: IC50 HCT-116
Method in brief: as §1

[5] = tested on: HepG2 cells; assay: MTT cytotoxicity assay, HepG2; type: cell-based; conditions: Homo sapiens, HepG2, 24 h, read-out: IC50 HePG2
Method in brief: as §1

Pim-1 kinase, sequence (P11309 whole entry): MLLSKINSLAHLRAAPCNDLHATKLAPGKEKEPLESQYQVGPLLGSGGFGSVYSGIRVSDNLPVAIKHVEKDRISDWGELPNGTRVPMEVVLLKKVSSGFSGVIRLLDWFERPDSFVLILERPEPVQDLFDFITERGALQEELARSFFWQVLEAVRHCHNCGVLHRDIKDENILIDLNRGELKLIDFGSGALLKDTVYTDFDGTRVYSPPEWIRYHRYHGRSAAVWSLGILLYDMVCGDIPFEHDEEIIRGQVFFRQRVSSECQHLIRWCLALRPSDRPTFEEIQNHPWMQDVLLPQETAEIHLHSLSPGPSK

| Structure (SMILES) | IC50 [2] [µM] | fold less potent than quercetagetin (Pim-1 inhibition) [2] | times more potent than A (Pim-1 inhibition) [2] [times] | IC50 [1] [µM] | IC50 [3] [µM] | IC50 [4] [µM] | IC50 [5] [µM] |
| --- | --- | --- | --- | --- | --- | --- | --- |
| N#Cc1c(-c2cc3ccccc3nc2Cl)cc(-c2ccccc2)[nH]c1=O [3a, 4-(2-Chloroquinolin-3-yl)-2-oxo-6-phenyl-1,2-dihydropyridine-3-carbonitrile] | 0.9 ± 0.04 | – | – | 26.9 ± 1.28 | 60 ± 2.93 | 49.9 ± 2.36 | 11.6 ± 0.57 |
| N#Cc1c(-c2cc3ccccc3nc2Cl)cc(-c2cccc(N)c2)[nH]c1=O [3b, 6-(3-Aminophenyl)-4-(2-chloroquinolin-3-yl)-2-oxo-1,2-dihydropyridine-3-carbonitrile] | 0.85 ± 0.04 | – | – | 18.4 ± 0.89 | 42.4 ± 2.13 | 30.9 ± 1.52 | 12.4 ± 0.59 |
| COc1ccc(-c2cc(-c3cc4ccccc4nc3Cl)c(C#N)c(=O)[nH]2)cc1 [3c, 4-(2-Chloroquinolin-3-yl)-6-(4-methoxyphenyl)-2-oxo-1,2-dihydropyridine-3-carbonitrile] | 0.79 ± 0.04 | – | – | 25.8 ± 1.3 | 25.4 ± 1.2 | 18.3 ± 0.89 | 14.1 ± 0.68 |
| N#Cc1c(-c2cc3ccccc3nc2Cl)cc(-c2ccc(Br)cc2)[nH]c1=O [3d, 6-(4-Bromophenyl)-4-(2-chloroquinolin-3-yl)-2-oxo-1,2-dihydropyridine-3-carbonitrile] | 0.72 ± 0.03 | – | – | 20.5 ± 0.97 | 19.9 ± 0.96 | 20 ± 0.99 | 16.2 ± 0.77 |
| N#Cc1c(-c2cc3ccccc3nc2Cl)cc(-c2ccc(Cl)cc2Cl)[nH]c1=O [3e, 4-(2-Chloroquinolin-3-yl)-6-(2,4-dichlorophenyl)-2-oxo-1,2-dihydropyridine-3-carbonitrile] | 2.31 ± 0.11 | – | – | 25.9 ± 1.25 | 45.9 ± 2.18 | 50.7 ± 2.5 | 11.6 ± 0.57 |
| O=c1[nH]cc(F)c(=O)[nH]1 [5-FU, 5-fluorouracil, reference compound] | – | – | – | 10.3 ± 0.5 | 7.75 ± 0.37 | 8.01 ± 0.39 | 9.42 ± 0.46 |

Second part, led by results:

| IC50 [2] [µM] | fold less potent than quercetagetin (Pim-1 inhibition) [2] | times more potent than A (Pim-1 inhibition) [2] [times] | Structure (SMILES) | IC50 [1] [µM] | IC50 [3] [µM] | IC50 [4] [µM] | IC50 [5] [µM] |
| --- | --- | --- | --- | --- | --- | --- | --- |
| 1.24 ± 0.06 | about 2 fold | – | N#Cc1c(-c2cc3ccccc3nc2Cl)cc(-c2ccccc2)nc1Cl [4a, 2-Chloro-4-(2-chloroquinolin-3-yl)-6-phenylnicotinonitrile] | 35.3 ± 1.67 | 75.7 ± 3.74 | 50 ± 2.44 | 10 ± 0.49 |
| 0.63 ± 0.03 | – | – | N#Cc1c(-c2cc3ccccc3nc2Cl)cc(-c2cccc(N)c2)nc1Cl [4b, 6-(3-Aminophenyl)-2-chloro-4-(2-chloroquinolin-3-yl) nicotinonitrile] | 15 ± 0.74 | 19.2 ± 0.94 | 20.2 ± 0.96 | 12 ± 0.59 |
| 0.61 ± 0.03 | – | – | COc1ccc(-c2cc(-c3cc4ccccc4nc3Cl)c(C#N)c(Cl)n2)cc1 [4c, 2-Chloro-4-(2-chloroquinolin-3-yl)-6-(4-methoxyphenyl) nicotinonitrile] | 13.6 ± 0.67 | 15.7 ± 0.78 | 7.15 ± 0.35 | 8.02 ± 0.38 |
| 0.46 ± 0.02 | – | 2 | N#Cc1c(-c2cc3ccccc3nc2Cl)cc(-c2ccc(Br)cc2)nc1Cl [4d, 6-(4-Bromophenyl)-2-chloro-4-(2-chloroquinolin-3-yl) nicotinonitrile] | 14.1 ± 0.7 | 8.5 ± 0.42 | 8.35 ± 0.42 | 6.95 ± 0.34 |
| 1.42 ± 0.07 | ~2.5 fold | – | N#Cc1c(-c2cc3ccccc3nc2Cl)cc(-c2ccc(Cl)cc2Cl)nc1Cl [4e, 2-Chloro-4-(2-chloroquinolin-3-yl)-6-(2,4-dichlorophenyl) nicotinonitrile] | 35.1 ± 1.73 | 55.5 ± 2.71 | 65.1 ± 3.08 | 11.5 ± 0.56 |
